From ChEMBL document CHEMBL4043297, “Synthesis and Structure-Activity Relationships of the Novel Antimalarials 5-Pyridinyl-4(1 H)-Pyridones” (J Med Chem, 2018)

Legend:
[1] = system: Plasmodium falciparum; assay: Antimalarial activity against Plasmodium falciparum 3D7A infected in human RBC after 48 hrs by [3H]-hypoxanthine incorporation assay; format: functional
[2] = Volume of distribution in CD1 mouse at 0.211 mg/kg, iv as bolus dose by LC-MS/MS method; format: ADME, organism-based; conditions: in vivo
Summary of the method: (§1)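 Specific pathogen-free female CD1 (Hsd:ICR) mice, 8–10 weeks old, housed in the institutional animal facility. Each compound was given intravenously at a low dose and orally at a higher dose. Vd, clearance, t1/2, Cmax, Tmax, AUC0-t, AUC∞ and %F were derived from plasma exposure after each route.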

[3] = Clearance in CD1 mouse at 0.211 mg/kg, iv as bolus dose by LC-MS/MS method; format: ADME, organism-based; conditions: in vivo
Summary of the method: (§2)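 Specific pathogen-free female CD1 (Hsd:ICR) mice, 8 to 10 weeks old. Each compound was given as an intravenous dose and an oral dose at the levels listed. Parameters reported: Vd, clearance, t1/2, Cmax, Tmax, AUC0-t, AUC∞ and %F.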

[4] = Oral bioavailability in CD1 mouse at 8.366 mg/kg administered via gavage by LC-MS/MS method; format: ADME, organism-based; conditions: in vivo; summary of the method: as §1
[5] = molecular target: serum albumin (Homo sapiens, UniProt P02768); assay: Binding affinity to human serum albumin by HPLC method; format: ADME; conditions: read-out: PB (converted)
[6] = AUC (infinity) in CD1 mouse at 8.366 mg/kg administered via oral gavage by LC-MS/MS method; format: ADME, organism-based; design: dose 8.366 mg/kg, route oral, time infinity; conditions: in vivo; summary of the method: as §2
[7] = AUC (0 to t) in CD1 mouse at 8.366 mg/kg administered via oral gavage by LC-MS/MS method; format: ADME, organism-based; conditions: in vivo; summary of the method: as §2
[8] = Half life in CD1 mouse at 0.211 mg/kg, iv as bolus dose by LC-MS/MS method; format: ADME, organism-based; conditions: in vivo; summary of the method: as §2
[9] = Tmax in CD1 mouse at 8.366 mg/kg administered via oral gavage by LC-MS/MS method; format: ADME, organism-based; conditions: in vivo; summary of the method: as §1
[10] = Cmax in CD1 mouse at 8.366 mg/kg administered via oral gavage by LC-MS/MS method; format: ADME, organism-based; design: dose 8.366 mg/kg, route oral; conditions: in vivo; summary of the method: as §2
[11] = system: Plasmodium yoelii; assay: Schizontocidal activity against Plasmodium yoelii infected in CD1 mouse administered via oral gavage as qd for 4 days starting 1 hr post infection by YOYO-1 dye-based flow cytometric method; format: functional
Summary of the method: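 Blood schizontocidal activity was tested in a modified 4-day suppressive test in mice infected with P. yoelii. Four oral doses were given by gavage over four days.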

[12] = Volume of distribution in CD1 mouse at 0.195 mg/kg, iv as bolus dose by LC-MS/MS method; format: ADME, organism-based; conditions: in vivo; summary of the method: as §1
[13] = Oral bioavailability in CD1 mouse at 9.354 mg/kg administered via gavage by LC-MS/MS method; format: ADME, organism-based; conditions: in vivo; summary of the method: as §1
[14] = AUC (0 to t) in CD1 mouse at 9.354 mg/kg administered via oral gavage by LC-MS/MS method; format: ADME, organism-based; conditions: in vivo; summary of the method: as §2
[15] = AUC (infinity) in CD1 mouse at 9.354 mg/kg administered via oral gavage by LC-MS/MS method; format: ADME, organism-based; design: dose 9.354 mg/kg, route oral, time infinity; conditions: in vivo; summary of the method: as §2
[16] = Clearance in CD1 mouse at 0.195 mg/kg, iv as bolus dose by LC-MS/MS method; format: ADME, organism-based; conditions: in vivo; summary of the method: as §2
[17] = Half life in CD1 mouse at 0.195 mg/kg, iv as bolus dose by LC-MS/MS method; format: ADME, organism-based; conditions: in vivo; summary of the method: as §2
[18] = Tmax in CD1 mouse at 9.354 mg/kg administered via oral gavage by LC-MS/MS method; format: ADME, organism-based; conditions: in vivo; summary of the method: as §1
[19] = Cmax in CD1 mouse at 9.354 mg/kg administered via oral gavage by LC-MS/MS method; format: ADME, organism-based; design: dose 9.354 mg/kg, route oral; conditions: in vivo; summary of the method: as §2
[20] = Cmax in CD1 mouse at 4.42 mg/kg administered via oral gavage by LC-MS/MS method; format: ADME, organism-based; design: dose 4.42 mg/kg, route oral; conditions: in vivo; summary of the method: as §2
[21] = AUC (0 to t) in CD1 mouse at 4.42 mg/kg administered via oral gavage by LC-MS/MS method; format: ADME, organism-based; conditions: in vivo; summary of the method: as §2
[22] = AUC (infinity) in CD1 mouse at 4.42 mg/kg administered via oral gavage by LC-MS/MS method; format: ADME, organism-based; design: dose 4.42 mg/kg, time infinity, route oral; conditions: in vivo; summary of the method: as §2
[23] = Oral bioavailability in CD1 mouse at 4.42 mg/kg administered via gavage by LC-MS/MS method; format: ADME, organism-based; conditions: in vivo; summary of the method: as §1
[24] = Tmax in CD1 mouse at 4.42 mg/kg administered via oral gavage by LC-MS/MS method; format: ADME, organism-based; conditions: in vivo; summary of the method: as §1

serum albumin, sequence (P02768 whole entry): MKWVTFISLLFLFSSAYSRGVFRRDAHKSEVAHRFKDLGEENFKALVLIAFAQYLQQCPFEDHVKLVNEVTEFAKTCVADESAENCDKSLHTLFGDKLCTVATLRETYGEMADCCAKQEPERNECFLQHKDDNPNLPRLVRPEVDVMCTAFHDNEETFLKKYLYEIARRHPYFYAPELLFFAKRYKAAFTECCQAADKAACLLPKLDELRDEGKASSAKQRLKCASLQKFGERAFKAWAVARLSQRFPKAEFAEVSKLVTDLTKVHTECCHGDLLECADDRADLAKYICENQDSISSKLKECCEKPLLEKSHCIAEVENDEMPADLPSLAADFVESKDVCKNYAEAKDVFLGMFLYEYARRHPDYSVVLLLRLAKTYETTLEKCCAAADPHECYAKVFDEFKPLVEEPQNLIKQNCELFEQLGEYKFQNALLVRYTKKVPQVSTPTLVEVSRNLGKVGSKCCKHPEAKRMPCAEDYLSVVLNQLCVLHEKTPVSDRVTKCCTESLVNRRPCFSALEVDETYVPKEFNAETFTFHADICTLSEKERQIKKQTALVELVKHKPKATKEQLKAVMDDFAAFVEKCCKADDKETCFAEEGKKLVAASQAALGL

SMILES: Cc1[nH]c(CO)c(-c2ccc(Oc3ccc(OC(F)(F)F)cc3)cc2)c(=O)c1Cl
- IC50 [1]: 5 nM

SMILES: Cc1[nH]c(CO)c(Cl)c(=O)c1-c1ccc(Oc2ccc(OC(F)(F)F)cc2)cc1
- IC50 [1]: 133 nM

SMILES: Cc1[nH]c(C)c(-c2ccc(OCc3cccc(C(F)(F)F)c3)nc2)c(=O)c1Cl
- IC50 [1]: 5 nM

SMILES: Cc1[nH]c(C)c(-c2ccc(Oc3ccc(OC(F)(F)F)cc3)nc2)c(=O)c1Cl
- IC50 [1]: 33 nM

SMILES: Cc1[nH]c(C)c(-c2ccc(-c3ccccc3OC(F)(F)F)nc2)c(=O)c1Cl
- IC50 [1]: 35 nM

SMILES: Cc1[nH]c(C)c(-c2ccc(-c3ccc(F)cc3)nc2)c(=O)c1Cl
- IC50 [1]: 82 nM

SMILES: Cc1[nH]c(C)c(-c2ccc(OCc3ccc(F)cc3)nc2)c(=O)c1Cl
- IC50 [1]: 33 nM

SMILES: Cc1[nH]c(C)c(-c2ccc(-c3ccc(C(F)(F)F)cc3Cl)nc2)c(=O)c1Cl
- Vd [2]: 1.24 L/kg
- clearance [3]: 1.11 mL/min/kg
- bioavailability [4]: 30%
- fraction unbound [5]: 0.05
- AUC(0-inf) [6]: 37500 ng·h/mL
- AUC(0-t) [7]: 37400 ng·h/mL
- half-life [8]: 12.8 h
- IC50 [1]: 2 nM
- Tmax [9]: 10 h
- Cmax [10]: 1690 ng/mL
- ED50 [11]: 0.33 mg/kg

SMILES: Cc1[nH]c(C)c(-c2ccc(-c3cccc(CO)c3)nc2)c(=O)c1Br
- IC50 [1]: 324 nM

SMILES: Cc1[nH]c(C)c(-c2ccc(-c3cccc(C(F)(F)F)c3)nc2)c(=O)c1Cl
- fraction unbound [5]: 0.05
- Vd [12]: 0.68 L/kg
- bioavailability [13]: 38.7%
- AUC(0-t) [14]: 39500 ng·h/mL
- AUC(0-inf) [15]: 39500 ng·h/mL
- clearance [16]: 1.52 mL/min/kg
- IC50 [1]: 40 nM
- half-life [17]: 5.13 h
- Tmax [18]: 3 h
- Cmax [19]: 2470 ng/mL
- ED50 [11]: 1.2 mg/kg

SMILES: Cc1[nH]c(C)c(-c2ccc(C#Cc3ccc(F)cc3F)nc2)c(=O)c1Cl
- IC50 [1]: 472 nM

SMILES: Cc1[nH]c(C)c(-c2ccc(-c3ccc(S(C)(=O)=O)cc3)nc2)c(=O)c1Br
- IC50 [1]: 288 nM

SMILES: Cc1[nH]c(C)c(-c2ccc(OCc3ccc(C(F)(F)F)cc3)nc2)c(=O)c1Cl
- IC50 [1]: 5 nM

SMILES: Cc1[nH]c(CO)c(-c2ccc(-c3ccc(C(F)(F)F)cc3F)nc2)c(=O)c1Cl
- fraction unbound [5]: 0.06
- IC50 [1]: 5 nM
- ED50 [11]: 0.2 mg/kg

SMILES: Cc1[nH]c(C)c(-c2ccc(C#Cc3ccc(C(F)(F)F)cc3)nc2)c(=O)c1Br
- IC50 [1]: 58 nM

SMILES: Cc1[nH]c(C)c(-c2ccc(-c3ccc(C(F)(F)F)cc3)nc2)c(=O)c1Cl
- Cmax [20]: 3310 ng/mL
- fraction unbound [5]: 0.05
- AUC(0-t) [21]: 101000 ng·h/mL
- AUC(0-inf) [22]: 106000 ng·h/mL
- bioavailability [23]: 100%
- IC50 [1]: 16 nM
- Tmax [24]: 10 h
- ED50 [11]: 0.25 mg/kg

SMILES: Cc1[nH]c(C)c(-c2ccc(OCc3ccc(C(F)(F)F)cc3)nc2)c(=O)c1Br
- IC50 [1]: 2 nM

SMILES: Cc1[nH]c(C)c(-c2ccc(OCc3ccccc3C(F)(F)F)nc2)c(=O)c1Cl
- IC50 [1]: 10 nM

SMILES: Cc1[nH]c(C)c(-c2ccc(C#Cc3ccc(C(F)(F)F)cc3)nc2)c(=O)c1Cl
- IC50 [1]: 97 nM

SMILES: Cc1[nH]c(C)c(-c2ccc(-c3ccccc3F)nc2)c(=O)c1Br
- IC50 [1]: 64 nM

SMILES: Cc1[nH]c(C)c(-c2ccc(-c3ccc(F)cc3)nc2)c(=O)c1Br
- IC50 [1]: 129 nM
